High-throughput results as filed in PubChem BioAssay.
SENP6 inh = SENP6 protease inhibitors, primary screen, biochemical, luminescence, uHTS. Recombinant SENP6 catalytic domain, aminoluciferin luminescence. 330,000 tested, 1.8% active. Sentrin-specific protease 6 (Homo sapiens), Q9GZR1. inhibition, % at 10 µM;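 active = inhibition above about 50% at the single tested dose, limit read from the data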;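 note: plate controls were DMSO wells with enzyme for no effect and DMSO wells lacking enzyme for full effect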
SENP1 FRET inh = human SENP1 catalytic domain inhibitors, primary screen, biochemical, FRET, uHTS. recombinant SENP1 catalytic domain, CyPet-SUMO1-YPet FRET cleavage. Sentrin-specific protease 1 (Homo sapiens), Q9P0U3. inhibition, % at 10 µM. 360,000 tested, 0.21% active;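 active = inhibition at least 30% at 10 µM, raw YFP signal under a set limit, fluorescence ratio 0.5 to 1.5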;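 note: 0% = enzyme with DMSO and 100% = no enzyme wells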
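Controls: no-enzyme wells low, DMSO-plus-enzyme wells high control. Test system: human recombinant His6-tagged SENP1 catalytic domain enzyme. Reagent: SFCypet-SUMO1-SFYpet FRET protein substrate, 25 nM final. Doses: one dose per compound, 10 µM, 0.5% DMSO. Detection: FRET, CFP and YFP emission. Timing: 50 min reaction at room temperature.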
SENP8 block-1 = SENP8 protease inhibitors, primary screen, biochemical, luminescence. purified SENP8, Z-RLRGG-aminoluciferin cleavage. 330,000 tested, 1.2% active. inhibition, % at 10 µM; in the data active = inhibition above about 50%
Target sequence (Q96LD8 whole entry, looked up): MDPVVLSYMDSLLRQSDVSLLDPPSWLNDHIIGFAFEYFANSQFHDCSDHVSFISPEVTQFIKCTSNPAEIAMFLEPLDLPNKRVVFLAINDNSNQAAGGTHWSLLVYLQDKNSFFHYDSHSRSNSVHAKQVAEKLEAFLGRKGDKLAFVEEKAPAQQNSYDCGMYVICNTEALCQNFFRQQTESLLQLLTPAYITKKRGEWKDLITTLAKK
SENP8 block-2 = human SENP8 protease inhibitors, primary screen, biochemical, fluorescence, Nedd8 protein substrate, uHTS | 360,000 tested, 0.64% active | recombinant SENP8 | AID 602440, 2012 | inhibition, % at 20 µM; in the data active = inhibition mostly above about 40%, no sharp cut-off; inactive = mostly below about 27%
SENP7 inh = SENP7 protease inhibitors, primary screen, biochemical, luminescence, uHTS; recombinant SENP7, Z-RLRGG-aminoluciferin luminescence, 40 min; inhibition, % at 5 µM; 330,000 tested, 1.5% active; AID 434973, 2010;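 active = inhibition above about 50% at the single test dose, limit read from the data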;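 note: plate controls were DMSO with enzyme for no effect and no enzyme buffer wells for full effect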
SENP8 conf = human SENP8 protease inhibitors, confirmation, biochemical, Nedd8 protein substrate, single concentration; shares compounds with SENP8 block-2; purified SENP8, Nedd8-AMC/pro-Nedd8 cleavage fluorescence, 30 min; inhibition, % at 25 µM; 1,400 tested, 15% active; AID 624319, 2012; in the data active = inhibition mostly above about 39%, no sharp cut-off; inactive = mostly below about 34%
SENP1 conf = human SENP1 catalytic domain inhibitors, confirmation, biochemical, FRET endpoint, single concentration; AID 651678, 2012; inhibition, % at 10 µM; shares compounds with SENP1 FRET inh; recombinant SENP1, CyPet-SUMO1-YPet FRET cleavage; 520 tested, 34% active; in the data active = inhibition mostly above about 35%, no sharp cut-off; inactive = mostly below about 32%;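 note: 0% = enzyme with DMSO and 100% = no enzyme control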
SENP1 kinetic = human SENP1 catalytic domain inhibitors, confirmation, biochemical, kinetic FRET, single concentration. 520 tested, 26% active. shares compounds with SENP1 FRET inh. inhibition, % at 10 µM. recombinant SENP1, CyPet-SUMO1-YPet FRET kinetic cleavage; in the data active = inhibition mostly above about 32%, no sharp cut-off; inactive = mostly below about 29%;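 note: 0% = DMSO with enzyme and 100% = no enzyme substrate only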
Starred values were filed as active, the others as inactive; nt = not tested or not shown. Compounds with a hit are over-represented: about 2.5% of the library has one in this group of screens.

SMILES	SENP6 inh	SENP1 FRET inh	SENP8 block-1	SENP8 block-2	SENP7 inh	SENP8 conf	others
COc1cccc2c1cc([N+](=O)[O-])c1c(C(=O)O)cc3c(c12)OCO3	nt	-1	nt	42*	nt	21
O=[N+]([O-])c1ccc(NCc2ccc(Cl)cc2)c2ccncc12	26	-45	16	43*	13	37
C/C=C1/CN2[C@@H]3C4CO[C@@H]3c3c([nH]c5cc(OC)ccc35)[C@@H]2CC14 (stereo partly drawn)	-11	0	-14	40*	-11	9
COc1ccc(C[C@@H]2c3cc(O)c(OC)cc3CCN2C)cc1O	-4	0	-3	9	-6	nt
Nc1cccc2c1Cc1cc([N+](=O)[O-])ccc1-2	nt	73*	nt	25	nt	nt	SENP1 conf=0;SENP1 kinetic=0
O=c1[nH]c(O)c(N=Nc2cc(C(F)(F)F)ccc2Cl)c(=O)[nH]1	-4	-8	-1	16	5	nt
Cc1cc(/C=C2\C(=O)NC(=O)N(C)C2=O)c(C)n1-c1ccc2c(c1)OCO2	-10	35*	-12	5	-7	nt	SENP1 conf=-21;SENP1 kinetic=19
O=[N+]([O-])c1cc(F)c(N2CCCC2)cc1Br	-9	0	-2	13	1	nt
CN1CCN(c2nc3ccccn3c(=O)c2C=C2C(=O)N(C)C(=O)N(C)C2=O)CC1	-15	-85	-12	-27	-7	nt
CCOC(=O)[C@]12Cc3cc(OC)ccc3[C@H]1N(C(C)C)C(=O)c1cc(OC)ccc12	nt	2	nt	-1	nt	nt
